The results in this text go back to ChEMBL document CHEMBL2046441, “Synthesis and SAR of 4-aminocyclopentapyrrolidines as N-type Ca²⁺ channel blockers with analgesic activity” (Bioorg Med Chem, 2012).

Broadly, the bioavailability is the share of a dose that reaches the circulation, judged against a reference dose that is usually intravenous. By EC50 is commonly meant the concentration that produces a half-maximal response. Broadly, the inhibition in vivo is the percentage by which the read-out fell short of the control. What is called Emax is the maximal effect, on the per cent scale that the assay sets. One may read the solubility as the dissolved amount per volume that the medium holds. Low readings indicate a poorly soluble substance, high ones a readily soluble substance.

Data set [1] in a line: Bioavailability in ip dosed Sprague-Dawley rat. The class given is ADME, organism-based. Conditions: in vivo.
The target of data set [2] is Voltage-gated L-type calcium channel (Rattus norvegicus, UniProt P22002+Q02485+P27732). Briefly: Inhibition of L-type calcium channel in Sprague-Dawley rat aorta assessed as relaxation of Kcl-induced tissue contraction by aortic ring relaxation assay. The class given is tissue-based.
A short description of data set [3]: Protein binding in plasma. The class given is ADME, cell-free. Particulars: read-out: PPB.
In data set [4] the test system is Rattus norvegicus. Briefly: Analgesic activity in Sprague-Dawley rat persistent pain model assessed as inhibition of flinching behavior at 30 mg/kg, ip dosed 30 mins before formalin challenge measured for 20 mins following formalin challenge. Particulars: route intraperitoneal. The class given is functional. The procedure, abridged:
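Male Sprague-Dawley rats (200–350 g) were dosed ip in 10% DMSO/PEG 400 (3, 10, 30 mg/kg; n = 6) 30 min before formalin. They then received 50 µl of 5% formalin s.c. into the dorsal right hind paw. Flinches of the injected paw were counted 30–50 min after injection (phase II), sampling one 60 s period per 5 min interval.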

Data set [5] concerns Rattus norvegicus. The experiment in a line: Analgesic activity in Sprague-Dawley rat persistent pain model assessed as inhibition of flinching behavior at 10 mg/kg, ip dosed 30 mins before formalin challenge measured for 20 mins following formalin challenge.
Data set [6] can be described thus: Stability in human liver microsomes assessed as compound remaining measured after 30 mins. Conditions: read-out: Stability. The data set is classed as ADME, Microsome. The method in brief: (§1)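 Compound is incubated with human or rat liver microsomes, and percent parent remaining is measured after 30 min.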
A general note: Microsomes from liver hold many membrane-bound enzymes, among them those of drug oxidation.

Data set [7] relates to Rattus norvegicus. Briefly: Analgesic activity in Sprague-Dawley rat acute inflammatory pain model assessed as inhibition of carrageenan-induced thermal hypersensitivity of paw withdrawal latency at 30 mg/kg, ip dosed 30 mins before thermal hypersensitivity assessment. The class given is functional. Particulars: route intraperitoneal. The method in brief:
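Male Sprague-Dawley rats (200–350 g) received 3, 10 or 30 mg/kg ip in 10% DMSO/PEG 400, n = 6. Dosing was 30 min before testing, and testing was 2 h after intraplantar carrageenan in the right hind paw. Hargreaves radiant heat on 30 °C glass, 4.50 amp, 20.48 s cutoff; each paw tested 3 times ~5 min apart. PWL is the mean of the two shortest latencies.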

Data set [8] in a line: Stability in rat liver microsomes assessed as compound remaining measured after 30 mins. The class given is ADME, Microsome. Conditions: read-out: Stability. The procedure, abridged: as §1
In data set [9] the target is Voltage-dependent N-type calcium channel subunit alpha-1B (Rattus norvegicus, UniProt Q02294). The experiment in a line: Inhibition of rat Cav2.2 expressed in HEK293 cells under inactivating depolarizing conditions at holding potential of -80 to -95 mV and stepped to 0 mV once every 5 seconds by whole cell patch clamp assay.
Data set [10] relates to Rattus norvegicus. The experiment in a line: Analgesic activity in ip dosed Sprague-Dawley rat osteoarthritis pain model assessed as increase in maximum compressive grip force dosed 30 mins before grip force assessment. The class given is functional, organism-based. The procedure, abridged:
(§2)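 Male Sprague-Dawley rats (200–350 g) were tested at least 21 days after MIA injection. Dosing was 3, 10 or 30 mg/kg ip in 10% DMSO/PEG 400, 30 min before testing; n = 12 per group. Hindlimb grip force was measured twice ~2 min apart to get CFmax, normalised to body weight. Vehicle group set as 0%, age-matched naive group as 100%.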

Data set [11] can be described thus: Aqueous solubility of the compound. The data set is classed as physicochemical. Particulars: buffer.
Data set [12] deals with Rattus norvegicus. The experiment in a line: Cardiovascular toxicity in anesthetized Sprague-Dawley rat assessed as changes in mean arterial pressure at 10 mg/kg, iv by hemodynamic function study. The class given is organism-based, Artery. Set-up: dose 10 mg/kg, route intravenous. Particulars: in vivo.
Data set [13] can be described thus: Therapeutic index, ratio of cardiovascular effect in Sprague-Dawley rat at 10 mg/kg, iv to EC50 for analgesic activity in ip dosed Sprague-Dawley rat osteoarthritis pain model. Particulars: in vivo, read-out: TI. Set-up: dose 10 mg/kg, route intravenous. The data set is classed as organism-based.
Data set [14] relates to Rattus norvegicus. Briefly: Analgesic activity in Sprague-Dawley rat osteoarthritis pain model assessed as increase in maximum compressive grip force at 30 mg/kg, ip dosed 30 mins before grip force assessment. Particulars: route intraperitoneal. The data set is classed as functional. The method in brief: as §2
Data set [15] concerns Rattus norvegicus. Briefly: Neurotoxicity in Sprague-Dawley rat assessed as induction of rotarod performance deficit at 3 to 30 mg/kg, ip and measured once animals were placed back on rotarod apparatus for 3 consecutive testing trials 30 mins following compound dosing. Particulars: in vivo, 0.5 h. Set-up: dose 3-30 mg/kg, route intraperitoneal. The data set is classed as toxicity, organism-based. The method in brief: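 Male rats first receive three training sessions on an accelerating rod, 0–20 rpm over 60 s. Dosing is 3, 10, 30 mg/kg ip in 10% DMSO/PEG400, n = 6 per group. There are 3 consecutive trials at 30 min post-dose, recording fall latency with a 60 s cut-off.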

Data set [16] deals with Rattus norvegicus. Briefly: Cardiovascular toxicity in anesthetized Sprague-Dawley rat assessed as changes in heart rate at 10 mg/kg, iv by hemodynamic function study. The data set is classed as organism-based. Set-up: dose 10 mg/kg, route intravenous. Conditions: in vivo.
Data set [17] deals with Rattus norvegicus. The experiment in a line: Cardiovascular toxicity in anesthetized Sprague-Dawley rat assessed as changes in dp/dt rate at 10 mg/kg, iv by hemodynamic function study. Set-up: dose 10 mg/kg, route intravenous. Conditions: in vivo. The data set is classed as organism-based.
Data set [18] is described as follows: Inhibition of Voltage-dependent N-type calcium channel in human IMR32 cells by FLIPR based Ca(2+) flux assay. The class given is cell-based, IMR-32. The method in brief: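 IMR32 cells were plated at 120,000/well and grown 48 h at 37 °C, 5% CO₂. Cells were loaded with Calcium 4 dye in HBSS/1 mM HEPES pH 7.4 for 1.5 h at room temperature, with antagonists present for 1 h of loading.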

Sequence of Voltage-dependent N-type calcium channel subunit alpha-1B (Q02294 whole entry): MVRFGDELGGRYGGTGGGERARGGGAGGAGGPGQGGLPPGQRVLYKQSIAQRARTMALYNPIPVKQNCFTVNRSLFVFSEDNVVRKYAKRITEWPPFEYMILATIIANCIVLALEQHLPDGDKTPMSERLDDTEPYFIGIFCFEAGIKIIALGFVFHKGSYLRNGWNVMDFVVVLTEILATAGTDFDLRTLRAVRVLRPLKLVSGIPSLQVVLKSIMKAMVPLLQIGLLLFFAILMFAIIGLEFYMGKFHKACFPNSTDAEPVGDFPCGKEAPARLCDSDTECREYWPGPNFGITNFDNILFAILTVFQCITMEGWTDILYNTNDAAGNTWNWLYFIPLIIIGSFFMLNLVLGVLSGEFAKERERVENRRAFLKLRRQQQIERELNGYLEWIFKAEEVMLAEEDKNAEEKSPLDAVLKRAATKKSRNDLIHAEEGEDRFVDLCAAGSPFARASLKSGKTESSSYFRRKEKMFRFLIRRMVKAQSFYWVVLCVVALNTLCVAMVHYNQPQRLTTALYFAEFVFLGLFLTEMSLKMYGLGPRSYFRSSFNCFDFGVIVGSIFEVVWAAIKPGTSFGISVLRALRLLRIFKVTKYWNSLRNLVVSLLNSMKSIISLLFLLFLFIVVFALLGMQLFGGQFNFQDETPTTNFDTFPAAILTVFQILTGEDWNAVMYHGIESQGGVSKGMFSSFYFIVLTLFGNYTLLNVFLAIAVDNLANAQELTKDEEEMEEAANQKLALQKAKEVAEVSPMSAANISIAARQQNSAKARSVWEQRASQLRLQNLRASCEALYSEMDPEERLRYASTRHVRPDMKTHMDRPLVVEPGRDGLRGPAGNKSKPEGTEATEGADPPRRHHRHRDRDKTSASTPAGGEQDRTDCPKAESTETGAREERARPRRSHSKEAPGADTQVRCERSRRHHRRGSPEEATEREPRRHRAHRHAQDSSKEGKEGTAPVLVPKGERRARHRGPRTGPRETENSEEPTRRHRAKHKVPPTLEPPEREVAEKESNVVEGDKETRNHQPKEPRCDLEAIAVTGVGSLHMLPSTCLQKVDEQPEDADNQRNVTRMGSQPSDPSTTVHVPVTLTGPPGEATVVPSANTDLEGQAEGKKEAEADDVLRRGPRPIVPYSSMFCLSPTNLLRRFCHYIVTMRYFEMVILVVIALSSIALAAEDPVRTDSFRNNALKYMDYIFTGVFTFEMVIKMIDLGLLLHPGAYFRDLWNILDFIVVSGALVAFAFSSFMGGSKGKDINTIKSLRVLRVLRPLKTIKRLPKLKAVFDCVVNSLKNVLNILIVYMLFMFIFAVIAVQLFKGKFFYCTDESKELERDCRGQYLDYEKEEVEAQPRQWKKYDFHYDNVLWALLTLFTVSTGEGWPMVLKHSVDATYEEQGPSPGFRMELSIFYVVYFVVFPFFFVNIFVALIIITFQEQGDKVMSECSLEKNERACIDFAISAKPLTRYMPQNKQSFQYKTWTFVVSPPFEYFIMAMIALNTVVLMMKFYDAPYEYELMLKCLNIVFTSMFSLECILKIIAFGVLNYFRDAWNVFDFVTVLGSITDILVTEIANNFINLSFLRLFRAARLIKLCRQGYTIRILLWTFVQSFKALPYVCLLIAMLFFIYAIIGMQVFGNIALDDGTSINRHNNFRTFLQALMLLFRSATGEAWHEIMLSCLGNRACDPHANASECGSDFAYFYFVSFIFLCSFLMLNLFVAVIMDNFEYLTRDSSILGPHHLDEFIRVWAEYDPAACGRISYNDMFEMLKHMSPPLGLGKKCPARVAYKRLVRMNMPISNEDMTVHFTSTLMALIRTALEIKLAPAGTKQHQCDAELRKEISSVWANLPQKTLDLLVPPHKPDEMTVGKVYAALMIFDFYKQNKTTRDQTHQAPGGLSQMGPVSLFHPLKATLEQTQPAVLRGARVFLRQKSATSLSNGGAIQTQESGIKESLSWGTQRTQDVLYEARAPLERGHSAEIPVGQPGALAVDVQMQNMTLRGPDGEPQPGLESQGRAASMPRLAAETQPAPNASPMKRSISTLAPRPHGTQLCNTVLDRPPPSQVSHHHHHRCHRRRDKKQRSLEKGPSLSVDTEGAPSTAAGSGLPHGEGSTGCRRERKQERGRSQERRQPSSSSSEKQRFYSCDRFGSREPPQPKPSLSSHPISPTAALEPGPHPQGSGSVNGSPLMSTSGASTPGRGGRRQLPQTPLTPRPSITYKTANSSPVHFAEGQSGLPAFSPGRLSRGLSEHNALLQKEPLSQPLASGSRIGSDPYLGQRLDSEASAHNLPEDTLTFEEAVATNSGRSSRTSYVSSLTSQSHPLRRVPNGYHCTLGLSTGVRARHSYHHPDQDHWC

The molecule `O=C(N[C@H]1CC[C@H]2CN(Cc3cccc(C(F)(F)F)c3)C[C@H]21)C(C1CCCCC1)C1CCCCC1` yielded a bioavailability in data set [1] of 41%. In addition, the EC50 in data set [2] worked out at 46000 nM; in the data set on Rattus norvegicus [10], 2000 nM. Moreover, the “inhibition (INH)” value in data set [2] (rat) is given as “Dose-dependent effect”. The fraction unbound in [3] is less than 0.01. The inhibition in vivo at 30 mg/kg in the data set on Rattus norvegicus [4] is 51%. For the same molecule, the inhibition in vivo at 10 mg/kg in the data set with Rattus norvegicus [5] was found to be 51%. Also, the remaining at 0.5 h in [6] and in data set [8] was less than 5% each time. Further, the Emax at 30 mg/kg in the data set with Rattus norvegicus [7] amounted to 67%; in the data set on Rattus norvegicus [14], 87%. Further, the IC50 in [9] is 41 nM; in data set [18] (Homo sapiens, IMR-32, read-out: pIC50 (converted)) it was 468 nM; in [18] (imr-32, read-out: IC50), 460 nM. The solubility in data set [11] was less than 3 µM. Besides, the Activity entry with Rattus norvegicus [12], with Rattus norvegicus [15], in the data set with Rattus norvegicus [16] and with Rattus norvegicus [17] was “Non-toxic” in each case. In data set [13], the selectivity ratio is more than 15.
